# Measurements taken from ChEMBL document CHEMBL1914330 (Eur J Med Chem, 2011).
# Activity calls are given as the source filed them. The calls are words filed in the database; no cut-off is given here.
# What was measured:
# [1] = system: HeLa; test: Cell cycle arrest in human HeLa cells assessed as decrease in cell accumulation in G1 phase after 24 hrs by propidium iodide staining-based flow cytometry; format: functional
# Summary of the method: (§1)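 HeLa cells treated for 24 h over 0.06–0.5 µM. Cells fixed in ice-cold 70% ethanol, lysed with buffer containing RNase A and 0.1% Triton X-100, and stained with PI. DNA content read by flow cytometry, including the sub-G1 fraction. Mean ± SEM of three independent experiments.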
# [2] = system: HeLa; test: Induction of cell cycle arrest at G2/M phase in human HeLa cells assessed as decrease in Cdc2 phosphorylation at Tyr15 at 0.25 to 5 uM after 24 hrs by Western blot analysis; format: functional, cell-based
# Summary of the method: (§2)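 HeLa cells treated for 24 or 48 h were washed in cold PBS and lysed on ice for 30 min. Lysates were cleared at 15,000 × g, run on SDS-PAGE and blotted. Membranes were probed 2 h at room temperature with antibodies to the target protein, then peroxidase secondary and ECL. Blots were reprobed for β-actin as loading control.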
# [3] = system: HeLa; test: Induction of apoptosis in human HeLa cells assessed as accumulation of necrotic cells after 24 hrs by Annexin-V-FITC/propidium iodide staining-based flow cytometric analysis; format: functional, cell-based
# Summary of the method: (§3)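 HeLa cells treated for 24 or 48 h, then labelled with annexin-V-FITC and PI. Analysed by flow cytometry with excitation at 488 nm and emission at 525 nm (FITC) and 585 nm (PI). Quadrants scored as live, early apoptotic, late apoptotic or necrotic. Mean ± SEM of four independent experiments.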
# [4] = system: CCRF-CEM; test: Ratio of IC50 for vinblastine-resistant human CEM/VBL100 cells to IC50 for human CEM cells; format: functional
# [5] = system: HeLa; test: Induction of cell cycle arrest at G2/M phase in human HeLa cells assessed as partial recovery in Cdc2 phosphorylation at Tyr15 at 0.25 to 5 uM after 48 hrs by Western blot analysis; format: functional, cell-based; summary of the method: as §2
# [6] = system: HeLa; test: Induction of apoptosis in human HeLa cells assessed as accumulation of late apoptotic cells after 48 hrs by Annexin-V-FITC/propidium iodide staining-based flow cytometric analysis; format: functional, cell-based; summary of the method: as §3
# [7] = system: HeLa; test: Cell cycle arrest in human HeLa cells at G2/M phase after 24 hrs by propidium iodide staining-based flow cytometry; format: functional; summary of the method: as §1
# [8] = system: A549; test: Ratio of IC50 for taxol-resistant human A549-T12 cells to IC50 for human A549 cells; format: functional
# [9] = system: A549; test: Antiproliferative activity against human A549 cells after 72 hrs by MTT assay; format: functional, cell-based; settings: A549, 72 h
# Summary of the method: (§4)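 Cells seeded at 8 × 10³ per well in complete medium and exposed to a range of compound concentrations at 37 °C for 72 h. Viability read by MTT test. IC50 taken as the concentration inhibiting proliferation by 50%.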
# [10] = Antiproliferative activity against human taxol-resistant A549-T12 cells after 72 hrs by MTT assay; format: functional, cell-based; settings: A549, 72 h; summary of the method: as §4
# [11] = system: HeLa; test: Effect on Bcl2 protein expression in human HeLa cells at 0.25 to 0.5 uM after 24 hrs by Western blot analysis; format: functional, cell-based; summary of the method: as §2
# [12] = system: Mus musculus; test: Toxicity in BALB/c nude mouse xenografted with human HT-29 cells assessed as organism mortality at 100 mg/kg, ip administered 3 times per week for 1 week measured on day 19; format: organism-based; parameters: dose 100 mg/kg, route intraperitoneal; settings: in vivo, 168 h
# Summary of the method: (§5)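 HT-29 cells in log phase, suspended at 1 × 10⁷ cells/mL in serum-free RPMI 1640, 0.2 mL injected subcutaneously into the back of nude mice. At about 300 mm³, mice were randomised to vehicle or treatment groups (six per group). The compound was given in DMSO by i.p. injection at 0.01 mL/g body weight. Body weight was recorded on set days; mice were euthanised after 23 days.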
# [13] = system: CCRF-CEM; test: Antiproliferative activity against human CEM cells after 2 days by coulter counter analysis; format: functional, cell-based; settings: 48 h
# Summary of the method: (§6)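 Cells suspended at 300,000–500,000 cells/mL and mixed 1:1 with diluted compound. Incubated at 37 °C for two days, then counted with a Coulter counter. IC50 is the concentration inhibiting proliferation by 50%, as mean ± SE from dose-response curves of at least three independent experiments.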
# [14] = system: HeLa; test: Induction of apoptosis in human HeLa cells assessed as decrease in Bcl2 protein expression at 0.25 to 0.5 uM after 48 hrs by Western blot analysis; format: functional, cell-based; summary of the method: as §2
# [15] = system: FM3A; test: Antiproliferative activity against mouse FM3A cells after 2 days by coulter counter analysis; format: functional, cell-based; settings: 48 h
# [16] = system: L1210; test: Antiproliferative activity against mouse L1210 cells after 2 days by coulter counter analysis; format: functional, cell-based; settings: L1210, 48 h; summary of the method: as §6
# [17] = system: Mus musculus; test: Toxicity in nude BALB/c mouse xenografted with human HT-29 cells assessed as organism mortality at 100 mg/kg, ip administered 3 times per week for 1 week measured on day 7; format: organism-based; parameters: dose 100 mg/kg, route intraperitoneal; settings: in vivo, 168 h; summary of the method: as §5
# [18] = system: HeLa; test: Induction of apoptosis in human HeLa cells assessed as loss of mitochondrial membrane potential after 24 to 48 hrs by JC1 staining-based flow cytometric analysis; format: functional, cell-based
# Summary of the method: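 After 24 or 48 h treatment, HeLa cells were trypsinized and resuspended in HBSS with JC-1 (1 µM). Incubated 10 min at 37 °C, washed, and read by flow cytometry for red (590 nm) aggregate versus green (530 nm) monomer. Mean ± SEM of three experiments.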
# [19] = system: HeLa; test: Induction of cell cycle arrest at G2/M phase in human HeLa cells assessed as disappearance of Cdc25C expression at 0.25 to 5 uM after 48 hrs by Western blot analysis; format: functional, cell-based; summary of the method: as §2
# [20] = system: HT-29; test: Antitumor activity against human HT-29 cells xenografted in BALB/c nude mouse assessed as reduction in tumor mass at 100 mg/kg, ip administered 3 times per week for 1 week; format: functional, organism-based; parameters: dose 100 mg/kg
# [21] = system: HeLa; test: Induction of apoptosis in human HeLa cells assessed as PARP cleavage at 0.25 to 5 uM by Western blot analysis; format: functional, cell-based; settings: TDE = time-dependent effect; summary of the method: as §2
structure (smiles),measurement,setting,value
COc1cc(C(=O)c2sc(N3CCCC3)nc2N)cc(OC)c1OC,Activity,[1],Dose-dependent effect
same,Activity,[2],Active
same,Activity,[3],Dose-dependent effect
same,Ratio IC50,[4],0.2
same,Activity,[5],inactive
same,Activity,[6],Active
same,Activity,[7],Dose-dependent effect
same,Ratio IC50,[8],4.3
same,IC50,[9],37 nM
same,IC50,[10],160 nM
same,Activity,[11],inactive
same,Activity,[12],Toxic
same,IC50,[13],320 nM
same,Activity,[14],Active
same,IC50,[15],180 nM
same,IC50,[16],370 nM
same,Activity,[17],Toxic
same,Activity,[18],Dose-dependent effect
same,Activity,[19],Active
same,Activity,[20],Active
same,Activity,[21],tde
